Assay results as given in ChEMBL document CHEMBL1765003, “Discovery of (1S,2R,3R)-2,3-dimethyl-2-phenyl-1-sulfamidocyclopropanecarboxylates: novel and highly selective aggrecanase inhibitors” (J Med Chem, 2011).

Tests used:
Cytochrome P450 2C19 = Cytochrome P450 2C19 (Homo sapiens, UniProt P33261); assay: Inhibition of CYP2C19 at up to 50 uM; assay type: ADME
[1] = Cmax in Sprague-Dawley rat at 10 mg/kg, po; assay type: ADME, organism-based; set-up: dose 10 mg/kg, route oral; details: in vivo
[2] = AUC in Sprague-Dawley rat at 10 mg/kg, po; assay type: ADME, organism-based; set-up: dose 10 mg/kg, route oral; details: plasma
[3] = Half life in Sprague-Dawley rat at 10 mg/kg, po; assay type: ADME, organism-based; set-up: dose 10 mg/kg, route oral; details: in vivo
[4] = molecular target: Disintegrin and metalloproteinase domain-containing protein 17 (Homo sapiens, UniProt P78536); assay: Inhibition of human recombinant TACE after 60 mins by fluorescence plate reader
Method in brief: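 rh-TACE at 80 ng/mL with 10 μM MCA-Pro-Leu-Ala-Gln-Ala-Val-Dpa-Arg-Ser-Ser-Ser-Arg-NH₂, in 100 mM Tris-HCl pH 7.5, 150 mM NaCl, 10 mM CaCl₂, 0.05% Brij-35. Inhibitor preincubated for 15 min at 25 °C. Fluorescence (ex 325/em 405 nm) read at 60 min. IC50 from three linear-range points; mean of ≥2.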

Cytochrome P450 2D6 = Cytochrome P450 2D6 (Homo sapiens, UniProt P10635); assay: Inhibition of CYP2D6 at up to 50 uM; assay type: ADME
Rattus norvegicus = assay: Oral bioavailability in Sprague-Dawley rat at 10 mg/kg; assay type: ADME, organism-based; details: in vivo
[5] = molecular target: Matrix metalloproteinase-14 (Homo sapiens, UniProt P50281); assay: Inhibition of human recombinant MMP14 after 60 mins by fluorescence plate reader
Method in brief: (§1)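 Recombinant human enzyme at 20 ng/mL with 10 μM MOCAc-Lys-Pro-Leu-Gly-Leu-A2pr(Dnp)-Ala-Arg-NH₂, in 100 mM Tris-HCl pH 7.5, 150 mM NaCl, 10 mM CaCl₂, 0.05% Brij-35. Enzyme pretreated with inhibitor for 15 min at 25 °C, then substrate added. Fluorescence (ex 325, em 405 nm) read at 60 min. IC50 taken from three points in the linear range; mean of ≥2 determinations.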

Cytochrome P450 3A4 = Cytochrome P450 3A4 (Homo sapiens, UniProt P08684); assay: Inhibition of CYP3A4 at up to 50 uM; assay type: ADME
Cytochrome P450 2A6 = molecular target: T1, Cytochrome P450 2A6 (Homo sapiens, UniProt P11509); assay: Inhibition of CYP2A6 at up to 50 uM; assay type: ADME
T1 sequence (P11509 whole entry): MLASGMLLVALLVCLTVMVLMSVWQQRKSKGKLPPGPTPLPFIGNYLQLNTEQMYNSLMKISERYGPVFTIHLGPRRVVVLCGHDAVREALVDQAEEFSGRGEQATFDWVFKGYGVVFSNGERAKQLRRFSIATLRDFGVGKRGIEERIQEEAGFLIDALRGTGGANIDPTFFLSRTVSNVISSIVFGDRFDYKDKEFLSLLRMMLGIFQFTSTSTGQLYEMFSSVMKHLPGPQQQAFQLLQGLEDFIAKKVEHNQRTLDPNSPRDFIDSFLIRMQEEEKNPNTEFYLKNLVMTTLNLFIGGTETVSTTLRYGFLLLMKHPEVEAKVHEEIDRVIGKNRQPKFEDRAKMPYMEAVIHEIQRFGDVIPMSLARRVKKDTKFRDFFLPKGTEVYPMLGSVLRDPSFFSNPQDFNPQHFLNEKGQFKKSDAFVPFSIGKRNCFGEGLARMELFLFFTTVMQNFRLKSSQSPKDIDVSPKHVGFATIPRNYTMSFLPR

[6] = molecular target: T2, A disintegrin and metalloproteinase with thrombospondin motifs 5 (Homo sapiens, UniProt Q9UNA0); assay: Inhibition of human recombinant aggrecanase 2 after 150 mins by fluorescence plate reader
T2 sequence (Q9UNA0 whole entry): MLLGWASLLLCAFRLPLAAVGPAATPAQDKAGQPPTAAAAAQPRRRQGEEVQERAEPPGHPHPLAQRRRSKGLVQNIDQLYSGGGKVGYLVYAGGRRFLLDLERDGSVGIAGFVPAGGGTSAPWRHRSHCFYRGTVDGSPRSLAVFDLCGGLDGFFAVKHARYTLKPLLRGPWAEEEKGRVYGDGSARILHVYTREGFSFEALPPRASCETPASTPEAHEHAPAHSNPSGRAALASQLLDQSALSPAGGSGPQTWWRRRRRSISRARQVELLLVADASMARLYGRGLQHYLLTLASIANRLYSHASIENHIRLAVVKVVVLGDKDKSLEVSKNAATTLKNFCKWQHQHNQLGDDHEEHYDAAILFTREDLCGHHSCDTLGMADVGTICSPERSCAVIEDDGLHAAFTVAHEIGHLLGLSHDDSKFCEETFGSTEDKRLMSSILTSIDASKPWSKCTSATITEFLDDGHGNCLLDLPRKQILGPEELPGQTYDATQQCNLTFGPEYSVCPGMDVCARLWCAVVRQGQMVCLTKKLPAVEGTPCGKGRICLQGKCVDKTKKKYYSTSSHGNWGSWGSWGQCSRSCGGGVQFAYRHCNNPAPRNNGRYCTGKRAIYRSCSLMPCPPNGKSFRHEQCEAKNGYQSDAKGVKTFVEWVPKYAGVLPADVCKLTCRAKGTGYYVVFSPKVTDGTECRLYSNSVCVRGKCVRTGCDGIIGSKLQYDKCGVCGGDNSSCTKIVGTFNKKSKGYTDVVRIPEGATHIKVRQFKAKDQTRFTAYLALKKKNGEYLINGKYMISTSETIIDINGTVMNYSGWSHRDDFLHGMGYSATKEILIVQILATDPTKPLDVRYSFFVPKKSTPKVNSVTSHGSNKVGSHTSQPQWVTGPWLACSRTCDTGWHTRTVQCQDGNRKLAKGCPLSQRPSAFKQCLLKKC

[7] = Volume of distribution at steady state in Sprague-Dawley rat at 1 mg/kg, iv; assay type: ADME, organism-based; set-up: dose 1 mg/kg, route intravenous; details: in vivo, read-out: Vdss
Method in brief: (§2)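 Intravenous dose of 1 mg/kg. Blood sampled at 0.50, 1, 2, 4, 8 and 24 h. Plasma obtained by centrifugation at 10 000 rpm for 5 min and kept at −20 °C until analysis.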

Cytochrome P450 2C9 = Cytochrome P450 2C9 (Homo sapiens, UniProt P11712); assay: Inhibition of CYP2C9 at up to 50 uM; assay type: ADME
[8] = Clearance in Sprague-Dawley rat at 1 mg/kg, iv; assay type: ADME, organism-based; set-up: dose 1 mg/kg, route intravenous; details: in vivo; method in brief: as §2
Cytochrome P450 1A2 = molecular target: T3, Cytochrome P450 1A2 (Homo sapiens, UniProt P05177); assay: Inhibition of CYP1A2 at up to 50 uM; assay type: ADME
T3 sequence (P05177 whole entry): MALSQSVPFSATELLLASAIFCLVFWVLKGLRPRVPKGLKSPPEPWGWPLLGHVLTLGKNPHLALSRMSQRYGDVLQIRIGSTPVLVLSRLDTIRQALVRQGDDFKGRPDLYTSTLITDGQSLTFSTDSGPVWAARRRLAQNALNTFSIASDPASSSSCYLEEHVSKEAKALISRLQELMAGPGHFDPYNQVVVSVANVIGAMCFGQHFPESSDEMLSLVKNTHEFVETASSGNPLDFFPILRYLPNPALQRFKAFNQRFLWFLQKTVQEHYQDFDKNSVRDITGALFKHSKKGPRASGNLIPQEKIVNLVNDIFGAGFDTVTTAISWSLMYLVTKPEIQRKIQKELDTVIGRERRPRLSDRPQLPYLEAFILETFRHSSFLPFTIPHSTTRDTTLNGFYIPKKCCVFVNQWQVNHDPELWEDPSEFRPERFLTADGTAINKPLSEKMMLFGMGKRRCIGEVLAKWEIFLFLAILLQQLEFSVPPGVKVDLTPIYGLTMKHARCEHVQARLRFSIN

Interstitial collagenase = molecular target: T4, Interstitial collagenase (Homo sapiens, UniProt P03956); assay: Inhibition of human recombinant MMP1 after 60 mins by fluorescence plate reader; method in brief: as §1
T4 sequence (P03956 whole entry): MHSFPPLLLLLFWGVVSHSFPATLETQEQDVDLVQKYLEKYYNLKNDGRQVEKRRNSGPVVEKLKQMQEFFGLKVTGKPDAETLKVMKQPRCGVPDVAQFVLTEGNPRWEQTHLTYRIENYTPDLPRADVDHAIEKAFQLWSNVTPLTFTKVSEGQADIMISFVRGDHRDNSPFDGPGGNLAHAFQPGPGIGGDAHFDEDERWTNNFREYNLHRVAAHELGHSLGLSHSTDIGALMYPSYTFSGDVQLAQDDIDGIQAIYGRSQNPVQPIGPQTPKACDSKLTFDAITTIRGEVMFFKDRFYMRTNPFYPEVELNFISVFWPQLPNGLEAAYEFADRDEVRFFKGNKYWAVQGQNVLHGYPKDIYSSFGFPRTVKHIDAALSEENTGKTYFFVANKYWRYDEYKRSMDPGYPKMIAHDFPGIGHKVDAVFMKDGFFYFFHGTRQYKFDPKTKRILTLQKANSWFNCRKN

[9] = molecular target: T5, A disintegrin and metalloproteinase with thrombospondin motifs 4 (Homo sapiens, UniProt O75173); assay: Inhibition of human recombinant aggrecanase 1 after 150 mins by fluorescence plate reader
T5 sequence (O75173 whole entry): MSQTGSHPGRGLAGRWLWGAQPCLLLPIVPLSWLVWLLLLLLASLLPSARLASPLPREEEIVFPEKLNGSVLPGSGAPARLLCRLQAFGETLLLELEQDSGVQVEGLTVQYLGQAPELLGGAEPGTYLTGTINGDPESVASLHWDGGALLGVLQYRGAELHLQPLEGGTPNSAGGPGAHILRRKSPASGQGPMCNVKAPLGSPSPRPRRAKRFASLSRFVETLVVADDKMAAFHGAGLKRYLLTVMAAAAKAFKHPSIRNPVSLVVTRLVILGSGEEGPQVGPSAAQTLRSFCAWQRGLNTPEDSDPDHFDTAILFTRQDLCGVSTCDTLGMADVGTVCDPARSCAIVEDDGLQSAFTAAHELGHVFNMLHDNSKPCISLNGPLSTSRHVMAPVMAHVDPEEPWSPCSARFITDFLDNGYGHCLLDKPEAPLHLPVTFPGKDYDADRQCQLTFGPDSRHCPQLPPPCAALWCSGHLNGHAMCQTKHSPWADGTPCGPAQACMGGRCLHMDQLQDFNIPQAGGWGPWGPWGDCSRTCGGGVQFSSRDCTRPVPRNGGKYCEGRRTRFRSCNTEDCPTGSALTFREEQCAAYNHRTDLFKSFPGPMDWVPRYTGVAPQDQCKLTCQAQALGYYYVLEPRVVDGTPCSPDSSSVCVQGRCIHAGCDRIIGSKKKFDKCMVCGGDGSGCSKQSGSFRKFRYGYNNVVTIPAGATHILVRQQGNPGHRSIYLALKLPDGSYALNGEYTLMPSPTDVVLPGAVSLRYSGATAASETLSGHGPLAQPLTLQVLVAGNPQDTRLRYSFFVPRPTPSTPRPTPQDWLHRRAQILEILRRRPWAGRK

Stromelysin-1 = Stromelysin-1 (Homo sapiens, UniProt P08254); assay: Inhibition of human recombinant MMP3 after 60 mins by fluorescence plate reader
Method in brief: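 rh-MMP-3 at 40 ng/mL with 10 μM MOCAc-Arg-Pro-Lys-Pro-Val-Glu-Nva-Trp-Arg-Lys(Dnp)-NH₂, in Tris-HCl pH 7.5/NaCl/CaCl₂/Brij-35 buffer. Inhibitor preincubated for 15 min at 25 °C. Fluorescence (ex 325/em 405 nm) read at 60 min. IC50 from three central linear points; at least two determinations averaged.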

Collagenase 3 = Collagenase 3 (Homo sapiens, UniProt P45452); assay: Inhibition of human recombinant MMP13 after 60 mins by fluorescence plate reader
Method in brief: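 rh-MMP-13 at 40 ng/mL with 5 μM 7-MCA-Pro-CHA-Gly-NVal-His-Ala-DPA, in Tris-HCl pH 7.5/NaCl/CaCl₂/0.05% Brij-35. Pretreatment with inhibitor for 15 min at 25 °C, then substrate started the reaction. Fluorescence (ex 325/em 405 nm) read at 60 min. IC50 from three central linear points, averaged over ≥2 determinations.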

[10] = molecular target: Matrix metalloproteinase-9 (Homo sapiens, UniProt P14780); assay: Inhibition of human recombinant MMP9 after 60 mins by fluorescence plate reader
Method in brief: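 rh-MMP-9 at 4 ng/mL with 10 μM MOCAc-Pro-Leu-Gly-Leu-A2pr(Dnp)-Ala-Arg-NH₂, in 100 mM Tris-HCl pH 7.5, 150 mM NaCl, 10 mM CaCl₂, 0.05% Brij-35. Enzyme and inhibitor preincubated for 15 min at 25 °C before substrate. Fluorescence (ex 325/em 405 nm) read at 60 min. IC50 from three linear-range points; ≥2 runs averaged.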

Sequence of Cytochrome P450 2C19 (P33261 whole entry): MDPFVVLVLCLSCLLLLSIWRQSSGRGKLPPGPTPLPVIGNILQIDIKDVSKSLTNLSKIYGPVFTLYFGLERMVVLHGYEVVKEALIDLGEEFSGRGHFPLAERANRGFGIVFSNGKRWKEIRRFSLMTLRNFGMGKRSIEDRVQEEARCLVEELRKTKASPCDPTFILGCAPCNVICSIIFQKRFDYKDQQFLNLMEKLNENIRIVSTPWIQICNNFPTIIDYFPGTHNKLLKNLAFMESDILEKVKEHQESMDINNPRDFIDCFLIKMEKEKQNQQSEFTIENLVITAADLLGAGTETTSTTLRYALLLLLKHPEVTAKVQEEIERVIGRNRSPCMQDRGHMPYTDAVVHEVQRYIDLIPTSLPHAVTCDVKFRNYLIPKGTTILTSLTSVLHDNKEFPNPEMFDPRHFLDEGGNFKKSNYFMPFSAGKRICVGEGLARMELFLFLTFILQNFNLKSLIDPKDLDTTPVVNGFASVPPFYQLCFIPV
Sequence of Matrix metalloproteinase-9 (P14780 whole entry): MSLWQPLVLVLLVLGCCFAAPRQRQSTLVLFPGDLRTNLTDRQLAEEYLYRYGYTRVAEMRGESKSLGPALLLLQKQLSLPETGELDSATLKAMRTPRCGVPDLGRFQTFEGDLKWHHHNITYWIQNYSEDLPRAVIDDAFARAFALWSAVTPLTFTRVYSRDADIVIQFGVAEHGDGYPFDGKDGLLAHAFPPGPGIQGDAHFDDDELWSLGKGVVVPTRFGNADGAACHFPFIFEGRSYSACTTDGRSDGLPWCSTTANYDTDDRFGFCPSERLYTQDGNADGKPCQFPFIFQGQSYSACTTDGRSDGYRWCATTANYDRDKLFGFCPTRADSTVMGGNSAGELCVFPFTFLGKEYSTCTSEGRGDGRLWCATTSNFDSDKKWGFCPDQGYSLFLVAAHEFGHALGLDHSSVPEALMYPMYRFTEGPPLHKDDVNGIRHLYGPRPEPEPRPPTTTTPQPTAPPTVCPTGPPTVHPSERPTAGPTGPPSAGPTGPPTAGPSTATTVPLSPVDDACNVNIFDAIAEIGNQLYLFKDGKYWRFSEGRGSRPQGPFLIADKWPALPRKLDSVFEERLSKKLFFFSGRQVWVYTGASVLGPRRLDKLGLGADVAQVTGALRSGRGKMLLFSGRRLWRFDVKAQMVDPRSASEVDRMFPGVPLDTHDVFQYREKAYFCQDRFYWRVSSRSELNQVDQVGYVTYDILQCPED
Sequence of Stromelysin-1 (P08254 whole entry): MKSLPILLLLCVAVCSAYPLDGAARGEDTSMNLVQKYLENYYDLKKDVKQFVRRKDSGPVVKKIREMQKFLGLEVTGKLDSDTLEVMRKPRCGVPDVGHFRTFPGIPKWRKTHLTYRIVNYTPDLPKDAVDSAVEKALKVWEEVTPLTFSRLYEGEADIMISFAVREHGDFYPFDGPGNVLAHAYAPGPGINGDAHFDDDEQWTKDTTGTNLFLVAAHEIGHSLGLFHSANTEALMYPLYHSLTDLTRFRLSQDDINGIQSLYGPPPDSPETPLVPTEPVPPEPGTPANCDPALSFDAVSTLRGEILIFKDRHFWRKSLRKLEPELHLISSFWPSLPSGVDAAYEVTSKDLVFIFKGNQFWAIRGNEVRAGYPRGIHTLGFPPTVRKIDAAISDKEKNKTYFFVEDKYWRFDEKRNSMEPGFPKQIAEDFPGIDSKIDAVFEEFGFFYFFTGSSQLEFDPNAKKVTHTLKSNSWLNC
Sequence of Cytochrome P450 2C9 (P11712 whole entry): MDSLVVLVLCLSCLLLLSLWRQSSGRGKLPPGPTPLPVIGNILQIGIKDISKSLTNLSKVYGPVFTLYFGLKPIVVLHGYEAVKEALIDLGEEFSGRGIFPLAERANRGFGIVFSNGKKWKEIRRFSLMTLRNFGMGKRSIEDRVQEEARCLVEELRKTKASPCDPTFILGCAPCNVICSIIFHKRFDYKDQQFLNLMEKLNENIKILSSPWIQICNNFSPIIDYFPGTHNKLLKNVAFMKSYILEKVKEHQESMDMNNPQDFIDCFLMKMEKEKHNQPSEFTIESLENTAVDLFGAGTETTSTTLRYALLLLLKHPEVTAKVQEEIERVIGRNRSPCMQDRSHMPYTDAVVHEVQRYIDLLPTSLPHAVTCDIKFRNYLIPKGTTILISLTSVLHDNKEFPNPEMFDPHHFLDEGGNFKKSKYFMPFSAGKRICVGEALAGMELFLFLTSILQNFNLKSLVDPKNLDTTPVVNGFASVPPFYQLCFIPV
Sequence of Disintegrin and metalloproteinase domain-containing protein 17 (P78536 whole entry, the tested form may be a part): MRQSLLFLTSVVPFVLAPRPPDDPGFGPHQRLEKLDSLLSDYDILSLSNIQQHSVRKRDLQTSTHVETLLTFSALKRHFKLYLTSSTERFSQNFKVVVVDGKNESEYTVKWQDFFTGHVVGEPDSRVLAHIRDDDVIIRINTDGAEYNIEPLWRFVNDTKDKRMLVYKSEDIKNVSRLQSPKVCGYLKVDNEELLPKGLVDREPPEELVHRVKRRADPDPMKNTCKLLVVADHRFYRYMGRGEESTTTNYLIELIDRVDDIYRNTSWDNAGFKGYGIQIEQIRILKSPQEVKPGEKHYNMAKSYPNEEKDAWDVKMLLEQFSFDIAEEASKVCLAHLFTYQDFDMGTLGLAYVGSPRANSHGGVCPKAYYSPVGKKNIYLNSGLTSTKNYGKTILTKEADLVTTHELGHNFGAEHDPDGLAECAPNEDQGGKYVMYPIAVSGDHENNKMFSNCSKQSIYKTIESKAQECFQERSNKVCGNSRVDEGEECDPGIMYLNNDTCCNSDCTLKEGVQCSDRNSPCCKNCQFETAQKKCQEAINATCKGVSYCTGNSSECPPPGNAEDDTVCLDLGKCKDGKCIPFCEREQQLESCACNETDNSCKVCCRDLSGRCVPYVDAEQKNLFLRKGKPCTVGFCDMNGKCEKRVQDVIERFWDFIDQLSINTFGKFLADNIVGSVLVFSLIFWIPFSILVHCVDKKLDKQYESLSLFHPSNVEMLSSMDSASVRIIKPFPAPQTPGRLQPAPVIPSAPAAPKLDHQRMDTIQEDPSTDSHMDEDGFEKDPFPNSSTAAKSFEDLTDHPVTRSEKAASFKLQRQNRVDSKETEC
Sequence of Cytochrome P450 3A4 (P08684 whole entry): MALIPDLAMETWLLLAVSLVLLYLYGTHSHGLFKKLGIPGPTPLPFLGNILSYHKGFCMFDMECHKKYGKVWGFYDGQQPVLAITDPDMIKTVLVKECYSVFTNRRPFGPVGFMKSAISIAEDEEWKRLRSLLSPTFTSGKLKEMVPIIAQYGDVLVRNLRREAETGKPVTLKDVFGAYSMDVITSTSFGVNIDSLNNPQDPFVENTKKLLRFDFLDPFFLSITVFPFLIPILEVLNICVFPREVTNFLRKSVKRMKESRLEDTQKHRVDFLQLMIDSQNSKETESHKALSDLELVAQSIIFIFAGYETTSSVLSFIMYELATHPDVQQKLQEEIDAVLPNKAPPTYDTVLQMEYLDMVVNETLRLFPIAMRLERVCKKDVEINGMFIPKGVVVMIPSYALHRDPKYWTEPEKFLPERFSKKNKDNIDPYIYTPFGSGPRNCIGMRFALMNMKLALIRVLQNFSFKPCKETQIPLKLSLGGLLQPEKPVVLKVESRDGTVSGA
Sequence of Cytochrome P450 2D6 (P10635 whole entry): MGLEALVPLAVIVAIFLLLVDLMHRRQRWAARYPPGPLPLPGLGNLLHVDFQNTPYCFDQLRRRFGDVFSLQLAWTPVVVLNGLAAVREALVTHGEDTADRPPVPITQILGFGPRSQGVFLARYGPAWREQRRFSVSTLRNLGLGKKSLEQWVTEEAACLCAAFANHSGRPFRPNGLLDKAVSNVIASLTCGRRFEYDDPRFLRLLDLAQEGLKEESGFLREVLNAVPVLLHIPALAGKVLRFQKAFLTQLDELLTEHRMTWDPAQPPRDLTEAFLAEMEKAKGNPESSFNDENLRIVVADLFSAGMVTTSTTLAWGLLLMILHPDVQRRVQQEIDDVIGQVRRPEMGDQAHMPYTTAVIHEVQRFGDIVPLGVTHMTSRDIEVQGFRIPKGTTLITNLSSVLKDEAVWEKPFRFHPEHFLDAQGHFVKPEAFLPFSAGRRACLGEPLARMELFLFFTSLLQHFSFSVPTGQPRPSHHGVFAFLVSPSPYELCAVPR

Row | inhibition (INH) (Cytochrome P450 2C19) | Cmax [1] | AUC [2] | half-life [3] | IC50 [4] | inhibition (INH) (Cytochrome P450 2D6) | F (Rattus norvegicus) | IC50 [5] | inhibition (INH) (Cytochrome P450 3A4) | inhibition (INH) (Cytochrome P450 2A6) | IC50 [6] | Vd [7] | inhibition (INH) (Cytochrome P450 2C9) | clearance [8] | inhibition (INH) (Cytochrome P450 1A2) | IC50 (Interstitial collagenase) | IC50 [9] | IC50 (Stromelysin-1) | IC50 (Collagenase 3) | IC50 [10] | Compound
1 | Not Active | 17.4 µM | 76.9 µM·h | 2 h | > 10000 nM | Not Active | 196% | > 10000 nM | Not Active | Not Active | 14 nM | 0.7 L/kg | Not Active | 10 mL/min/kg | Not Active | > 10000 nM | – | – | – | – | C[C@@H]1[C@](C)(c2ccccc2)[C@]1(NS(=O)(=O)N1CCn2c(nc3cc(F)ccc32)C1)C(=O)O
2 | – | – | – | – | – | – | – | 3.9 nM | – | – | – | – | – | – | – | – | 4 nM | 68 nM | 3.4 nM | 58 nM | C[C@@H]1[C@H](c2ccccc2)[C@]1(NS(=O)(=O)c1ccc(-n2cc(Cl)cn2)s1)C(=O)O
